Experimental data: ChEMBL document CHEMBL1141128, “Structure-activity relationship study on a simple cationic peptide motif for cellular delivery of antisense peptide nucleic acid” (J Med Chem, 2005)
Non-standard residues stand in square brackets, D forms with d. Residues, ends and D or L forms follow the SMILES beside them. Lys(Me2) = CN(C)CCCC[C@H](N)C(=O)O; hArg = N=C(N)NCCCC[C@H](N)C(=O)O; hLys = NCCCCC[C@H](N)C(=O)O; Nlys = NCCCCNCC(=O)O

Key:
[1] = Half-life of the conjugate when treated with 25% murine serum for enzymatic stability; assay type: ADME; conditions: mouse
How it was run: (§1)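 Conjugates at 20 μM in 10% FBS RPMI 1640 medium or 25% mouse serum (Hepes-stabilised, diluted in PBS, pH 7.1–7.4), incubated at 37 °C. Sampled to 168 h (FBS) or 48 h (serum); proteins precipitated with 10% DCA, PNA 6mer internal standard added. Analysed by C3 RP-HPLC at 60 °C; t1/2 from normalised full-length peak area versus time.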

[2] = test system: BCL1; experiment: Inhibitory concentration against BCL1 cell proliferation in WST-1 assay; Range 10-20; assay type: functional, Mus musculus
How it was run: (§2)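 BCL1 cells, 2000 per well, grown in DMEM with 10% FBS at 37 °C and 5% CO2. Exposed to conjugate for 3 days, then viable cells read by WST-1 absorbance at 450 nm. Value is the concentration at which absorbance fell below 50% of untreated control; triplicates.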

[3] = test system: CD40 mRNA; experiment: […] CD40 expression in BCL1 cells treated with 1 uM peptide nucleic acid (PNA)conjugate; n=3; assay type: functional, cell-based; conditions: Mus musculus
How it was run: (§3)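 Mouse BCL1 cells in DMEM with 10% FBS, given conjugate at 1, 3 or 10 μM by free uptake (no transfection agent) for 3 days. Cells trypsinised and stained 1 h with FITC anti-CD40 (HM40-3) or isotype control, then surface CD40 read by flow cytometry. Results are % untreated control, mean ± SD, n = 3.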

[4] = test system: CD40 mRNA; experiment: […] CD40 expression in BCL1 cells treated with 10 uM peptide nucleic acid (PNA)conjugate; n=3; assay type: functional, cell-based; conditions: Mus musculus; how it was run: as §3
[5] = test system: CD40 mRNA; experiment: […] CD40 expression in BCL1 cells treated with 3 uM peptide nucleic acid (PNA)conjugate; n=3; assay type: functional, cell-based; conditions: Mus musculus; how it was run: as §3
[6] = Half-life of the conjugate when treated with 10% foetal bovine serum for enzymatic stability; assay type: ADME, Bos taurus; conditions: cattle; how it was run: as §1
[7] = test system: BCL1; experiment: Inhibitory concentration against BCL1 cell proliferation in WST-1 assay; assay type: functional, Mus musculus; how it was run: as §2
[8] = Half-life of the conjugate when treated with 25% murine serum for enzymatic stability; No data available; assay type: ADME; conditions: mouse; how it was run: as §1

Compound	half-life [1]	IC50 [2]	UTC [3]	UTC [4]	UTC [5]	half-life [6]	IC50 for cell proliferation [7]	T1/2 [8]
NCCCC[C@@H](C=O)NC(=O)[C@H](CCCCN)NC(=O)[C@H](CCCCN)NOC(=O)[C@H](CCCN)NC(=O)[C@H](CCCCN)NC(=O)[C@H](CCCCN)NOC(=O)[C@H](CCCN)NC(=O)[C@H](CCCCN)NC(=O)[C@@H](N)CCCCN	18 h	20 µM	94%	34%	65%	> 168 h		
N=C(N)NCCCC[C@H](NC(=O)[C@H](CCCCNC(=N)N)NC(=O)[C@H](CCCCNC(=N)N)NC(=O)[C@H](CCCCNC(=N)N)NC(=O)[C@H](CCCCNC(=N)N)NC(=O)[C@H](CCCCNC(=N)N)NC(=O)[C@H](CCCCNC(=N)N)NC(=O)[C@@H](N)CCCCNC(=N)N)C(=O)N[C@H](C=O)CCCCN	15 h		91%	20%	45%	> 168 h	5 µM	
NCCCC[C@@H](C=O)NOC(=O)C(CCCN)NC(=O)[C@H](CCCCN)NOC(=O)C(CCCN)NC(=O)[C@H](CCCCN)NOC(=O)C(CCCN)NC(=O)[C@H](CCCCN)NOC(=O)C(CCCN)NC(=O)[C@@H](N)CCCCN (stereo partly drawn)			94%	42%	61%	> 168 h	5 µM	No data available
NCCCC[C@@H](C=O)NC(=O)[C@H](CCCCN)NC(=O)[C@@H](CCCCN)NC(=O)[C@H](CCCCN)NC(=O)[C@H](CCCCN)NC(=O)[C@@H](CCCCN)NC(=O)[C@H](CCCCN)NC(=O)[C@@H](N)CCCCN	> 48 h	20 µM	102%	62%	87%	> 168 h		
NCCCC[C@@H](C=O)NOC(=O)[C@H](CCCN)NOC(=O)[C@H](CCCN)NC(=O)[C@H](CCCCN)NC(=O)[C@H](CCCCN)NC(=O)[C@H](CCCCN)NC(=O)[C@H](CCCCN)NOC(=O)[C@H](CCCN)NOC(=O)[C@@H](N)CCCN						> 168 h		No data available
NCCCC[C@@H](C=O)NOC(=O)C(CCCN)NOC(=O)C(CCCN)NC(=O)[C@H](CCCCN)NC(=O)[C@H](CCCCN)NC(=O)[C@H](CCCCN)NC(=O)[C@H](CCCCN)NOC(=O)C(CCCN)NOC(=O)C(N)CCCN (stereo partly drawn)			97%	52%	69%		5 µM	
NCCCC[C@H](NC(=O)CN(CCCCN)C(=O)CN(CCCCN)C(=O)CN(CCCCN)C(=O)CN(CCCCN)C(=O)CN(CCCCN)C(=O)CN(CCCCN)C(=O)CN(CCCCN)C(=O)CN(CCCCN)C(=O)CN)C(=O)O (H-G[Nlys][Nlys][Nlys][Nlys][Nlys][Nlys][Nlys][Nlys]K-OH)	> 48 h	20 µM	92%	56%	80%	> 168 h		
NCCCC[C@@H](C=O)NC(=O)[C@H](Cc1c[nH]cn1)NC(=O)[C@H](Cc1c[nH]cn1)NC(=O)[C@H](Cc1c[nH]cn1)NC(=O)[C@H](Cc1c[nH]cn1)NC(=O)[C@H](Cc1c[nH]cn1)NC(=O)[C@H](Cc1c[nH]cn1)NC(=O)[C@H](Cc1c[nH]cn1)NC(=O)[C@@H](N)Cc1c[nH]cn1 (H-HHHHHHHHK-aldehyde)	44 h		81%	64%	74%	> 168 h	>20 µM	
NCCCC[C@@H](C=O)NC(=O)[C@H](Cc1c[nH]cn1)NC(=O)[C@H](CCCCN)NC(=O)[C@H](Cc1c[nH]cn1)NC(=O)[C@H](CCCCN)NC(=O)[C@H](Cc1c[nH]cn1)NC(=O)[C@H](CCCCN)NC(=O)[C@H](Cc1c[nH]cn1)NC(=O)[C@@H](N)CCCCN (H-KHKHKHKHK-aldehyde)	6 h		88%	73%	87%	> 168 h	>20 µM	
NCCCC[C@@H](C=O)NC(=O)[C@H](CCCCN)NC(=O)[C@H](CCCCN)NC(=O)[C@H](Cc1c[nH]cn1)NC(=O)[C@H](CCCCN)NC(=O)[C@H](CCCCN)NC(=O)[C@H](Cc1c[nH]cn1)NC(=O)[C@H](CCCCN)NC(=O)[C@@H](N)CCCCN (H-KKHKKHKKK-aldehyde)	6 h	20 µM	86%	52%	73%	> 168 h		
CN(C)CCCC[C@H](NC(=O)[C@H](CCCCN)NC(=O)[C@H](CCCCN)NC(=O)[C@H](CCCCN(C)C)NC(=O)[C@H](CCCCN)NC(=O)[C@@H](N)CCCCN)C(=O)N[C@@H](CCCCN)C(=O)N[C@@H](CCCCN)C(=O)N[C@H](C=O)CCCCN (H-KK[Lys(Me2)]KK[Lys(Me2)]KKK-aldehyde)	22 h		96%	41%	78%	> 168 h	5 µM	
NCCCC[C@H](NC(=O)[C@H](CCCCN)NC(=O)[C@H](CCCCN)NC(=O)CN(CCCCN)C(=O)[C@H](CCCCN)NC(=O)[C@H](CCCCN)NC(=O)CN(CCCCN)C(=O)[C@H](CCCCN)NC(=O)[C@@H](N)CCCCN)C(=O)O (H-KK[Nlys]KK[Nlys]KKK-OH)	29 h	20 µM	104%	60%	88%	> 168 h		
NCCCC[C@@H](C=O)NC(=O)[C@H](CCCCN)NC(=O)[C@H](CCCCN)NC(=O)[C@H](CCCCN=C(N)N)NC(=O)[C@H](CCCCN)NC(=O)[C@H](CCCCN)NC(=O)[C@H](CCCCN=C(N)N)NC(=O)[C@H](CCCCN)NC(=O)[C@@H](N)CCCCN (H-KK[hArg]KK[hArg]KKK-aldehyde)			92%	36%	75%	> 168 h	10 µM	No data available
NCCCCC[C@H](NC(=O)[C@H](CCCCN)NC(=O)[C@H](CCCCN)NC(=O)[C@H](CCCCCN)NC(=O)[C@H](CCCCN)NC(=O)[C@@H](N)CCCCN)C(=O)N[C@@H](CCCCN)C(=O)N[C@@H](CCCCN)C(=O)N[C@H](C=O)CCCCN (H-KK[hLys]KK[hLys]KKK-aldehyde)	10 h		76%	31%	61%	> 168 h	>20 µM	
CN(C)CCCC[C@H](NC(=O)[C@H](CCCCN)NC(=O)[C@H](CCCCN(C)C)NC(=O)[C@H](CCCCN)NC(=O)[C@H](CCCCN(C)C)NC(=O)[C@H](CCCCN)NC(=O)[C@H](CCCCN(C)C)NC(=O)[C@@H](N)CCCCN)C(=O)N[C@H](C=O)CCCCN (H-K[Lys(Me2)]K[Lys(Me2)]K[Lys(Me2)]K[Lys(Me2)]K-aldehyde)			96%	53%	89%	> 168 h	20 µM	No data available
NCCCCC[C@H](NC(=O)[C@H](CCCCN)NC(=O)[C@H](CCCCCN)NC(=O)[C@H](CCCCN)NC(=O)[C@H](CCCCCN)NC(=O)[C@H](CCCCN)NC(=O)[C@H](CCCCCN)NC(=O)[C@@H](N)CCCCN)C(=O)N[C@H](C=O)CCCCN (H-K[hLys]K[hLys]K[hLys]K[hLys]K-aldehyde)			81%	32%	61%	> 168 h	>20 µM	No data available
CN(C)CCCC[C@H](NC(=O)[C@H](CCCCN(C)C)NC(=O)[C@H](CCCCN)NC(=O)[C@H](CCCCN(C)C)NC(=O)[C@H](CCCCN(C)C)NC(=O)[C@H](CCCCN)NC(=O)[C@H](CCCCN(C)C)NC(=O)[C@@H](N)CCCCN(C)C)C(=O)N[C@H](C=O)CCCCN (H-[Lys(Me2)][Lys(Me2)]K[Lys(Me2)][Lys(Me2)]K[Lys(Me2)][Lys(Me2)]K-aldehyde)			91%	63%	89%	> 168 h	>20 µM	No data available
CN(C)CCCC[C@H](NC(=O)[C@H](CCCCN(C)C)NC(=O)[C@H](CCCCN(C)C)NC(=O)[C@H](CCCCN(C)C)NC(=O)[C@H](CCCCN(C)C)NC(=O)[C@H](CCCCN(C)C)NC(=O)[C@H](CCCCN(C)C)NC(=O)[C@@H](N)CCCCN(C)C)C(=O)N[C@H](C=O)CCCCN (H-[Lys(Me2)][Lys(Me2)][Lys(Me2)][Lys(Me2)][Lys(Me2)][Lys(Me2)][Lys(Me2)][Lys(Me2)]K-aldehyde)	> 48 h		94%	71%	89%	> 168 h	10 µM	
NCCCCC[C@H](NC(=O)[C@H](CCCCCN)NC(=O)[C@H](CCCCN)NC(=O)[C@H](CCCCN)NC(=O)[C@H](CCCCN)NC(=O)[C@H](CCCCN)NC(=O)[C@H](CCCCCN)NC(=O)[C@@H](N)CCCCCN)C(=O)N[C@H](C=O)CCCCN (H-[hLys][hLys]KKKK[hLys][hLys]K-aldehyde)			86%	34%	66%	120 h	>20 µM	
NCCCCC[C@H](NC(=O)[C@H](CCCCCN)NC(=O)[C@H](CCCCCN)NC(=O)[C@H](CCCCCN)NC(=O)[C@H](CCCCCN)NC(=O)[C@H](CCCCCN)NC(=O)[C@H](CCCCCN)NC(=O)[C@@H](N)CCCCCN)C(=O)N[C@H](C=O)CCCCN (H-[hLys][hLys][hLys][hLys][hLys][hLys][hLys][hLys]K-aldehyde)	17 h		87%	31%	65%	> 168 h	10 µM	
